Reference: ChEMBL document CHEMBL4270612, “Discovery of dual GyrB/ParE inhibitors active against Gram-negative bacteria” (Eur J Med Chem, 2018)
Converted amounts (≈) assume the structure as drawn.

How the values were obtained:
DNA gyrase subunit B = DNA gyrase subunit B (Escherichia coli, UniProt P0AES6); experiment: Inhibition of Escherichia coli GyrB (1 to 220 residues) expressed in Escherichia coli BL21(DE3)
Pseudomonas aeruginosa [1] = experiment: Antibacterial activity against Pseudomonas aeruginosa PAO1 after 24 hrs by broth microdilution method; format: functional; settings: PAO1, 24 h
Method in brief: (§1)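 Broth microdilution per CLSI. Bacterial suspension adjusted to 1×10^6 CFU/mL in cation-adjusted Mueller–Hinton broth and mixed 1:1 with 2-fold serial compound dilutions. Final DMSO 2.5% v/v. Plates incubated at 35 °C with shaking at 140 rpm for 24 h.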

Pseudomonas aeruginosa [2] = experiment: Antibacterial activity against Pseudomonas aeruginosa harboring MexABCDXY deletion mutant after 24 hrs by broth microdilution method; format: functional
Method in brief: (§2)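 Broth microdilution per CLSI. Bacterial suspensions adjusted to 1×10^6 CFU/mL in cation-adjusted Mueller–Hinton broth, mixed 1:1 with 2-fold serial compound dilutions (final DMSO 2.5% v/v). Incubation 35 °C, 140 rpm, 24 h.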

Escherichia coli [3] = experiment: Antibacterial activity against Escherichia coli after 24 hrs by broth microdilution method; format: functional; method in brief: as §1
Escherichia coli [4] = experiment: Antibacterial activity against tolC deficient Escherichia coli after 24 hrs by broth microdilution method; format: functional
Method in brief: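 Broth microdilution per CLSI guidelines. Inoculum adjusted to 1×10^6 CFU/mL in cation-adjusted Mueller–Hinton broth, added 1:1 to 2-fold serial compound dilutions; final DMSO 2.5% v/v. Plates incubated 35 °C, 140 rpm, 24 h.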

Klebsiella pneumoniae = experiment: Antibacterial activity against Klebsiella pneumoniae ARC1865 after 24 hrs by broth microdilution method; format: functional; settings: ARC1865, 24 h; method in brief: as §1
Haemophilus influenzae = experiment: Antibacterial activity against Haemophilus influenzae ATCC 49247 after 24 hrs by broth microdilution method; format: functional; settings: ATCC 49247, 24 h; method in brief: as §1
Enterobacter cloacae = experiment: Antibacterial activity against Enterobacter cloacae ARC3528 after 24 hrs by broth microdilution method; format: functional; settings: ARC3528, 24 h; method in brief: as §1
Staphylococcus aureus [5] = experiment: Antibacterial activity against Staphylococcus aureus ATCC 29213 after 24 hrs by broth microdilution method; format: functional; settings: ATCC 29213, 24 h; method in brief: as §1
Staphylococcus aureus [6] = experiment: Antibacterial activity against Staphylococcus aureus ATCC 29213 after 24 hrs in presence of 2% human albumin by broth microdilution method; format: functional; settings: ATCC 29213, 24 h
Staphylococcus aureus [7] = experiment: Antibacterial activity against methicillin-resistant Staphylococcus aureus FQ-R after 24 hrs by broth microdilution method; format: functional; method in brief: as §2
Staphylococcus aureus [8] = experiment: Antibacterial activity against methicillin-resistant Staphylococcus aureus USA100 after 24 hrs by broth microdilution method; format: functional; settings: USA100, 24 h; method in brief: as §2
Streptococcus pyogenes = experiment: Antibacterial activity against Streptococcus pyogenes ARC838 after 24 hrs by broth microdilution method; format: functional; settings: ARC838, 24 h
Method in brief: (§3)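 Broth microdilution per CLSI. Bacterial suspension adjusted to 1×10^6 CFU/mL in cation-adjusted Mueller–Hinton broth and mixed 1:1 with 2-fold serial compound dilutions. Plates incubated at 35 °C with shaking at 140 rpm for 24 h.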

Streptococcus pneumoniae = experiment: Antibacterial activity against Streptococcus pneumoniae ATCC 49619 after 24 hrs by broth microdilution method; format: functional; settings: ATCC 49619, 24 h; method in brief: as §1
Enterococcus faecalis = experiment: Antibacterial activity against Enterococcus faecalis ATCC 29212 after 24 hrs by broth microdilution method; format: functional; settings: ATCC 29212, 24 h; method in brief: as §1
Candida albicans = experiment: Antifungal activity against Candida albicans ATCC 90028 after 24 hrs by broth microdilution method; format: functional; settings: ATCC 90028, 24 h
Pseudomonas aeruginosa [9] = experiment: Antibacterial activity against Pseudomonas aeruginosa ARC003 after 24 hrs by broth microdilution method; format: functional; settings: ARC003, 24 h; method in brief: as §1
Pseudomonas aeruginosa [10] = experiment: Antibacterial activity against Pseudomonas aeruginosa ARC3504 after 24 hrs by broth microdilution method; format: functional; settings: ARC3504, 24 h; method in brief: as §1
Pseudomonas aeruginosa [11] = experiment: Antibacterial activity against Pseudomonas aeruginosa ARC3505 after 24 hrs by broth microdilution method; format: functional; settings: ARC3505, 24 h; method in brief: as §1
Pseudomonas aeruginosa [12] = experiment: Antibacterial activity against Pseudomonas aeruginosa ARC3506 after 24 hrs by broth microdilution method; format: functional; settings: ARC3506, 24 h; method in brief: as §1
Pseudomonas aeruginosa [13] = experiment: Antibacterial activity against Pseudomonas aeruginosa ARC3509 after 24 hrs by broth microdilution method; format: functional; settings: ARC3509, 24 h; method in brief: as §1
Pseudomonas aeruginosa [14] = experiment: Antibacterial activity against Pseudomonas aeruginosa ARC3511 after 24 hrs by broth microdilution method; format: functional; settings: ARC3511, 24 h; method in brief: as §3
Pseudomonas aeruginosa [15] = experiment: Antibacterial activity against Pseudomonas aeruginosa ARC3606 after 24 hrs by broth microdilution method; format: functional; settings: ARC3606, 24 h; method in brief: as §1
Pseudomonas aeruginosa [16] = experiment: Antibacterial activity against Pseudomonas aeruginosa ARC3607 after 24 hrs by broth microdilution method; format: functional; settings: ARC3607, 24 h; method in brief: as §1
Pseudomonas aeruginosa [17] = experiment: Antibacterial activity against Pseudomonas aeruginosa ARC3611 after 24 hrs by broth microdilution method; format: functional; settings: ARC3611, 24 h; method in brief: as §1
Pseudomonas aeruginosa [18] = experiment: Antibacterial activity against Pseudomonas aeruginosa ARC3612 after 24 hrs by broth microdilution method; format: functional; settings: ARC3612, 24 h; method in brief: as §1
Pseudomonas aeruginosa [19] = experiment: Antibacterial activity against Pseudomonas aeruginosa ARC3729 after 24 hrs by broth microdilution method; format: functional; settings: ARC3729, 24 h; method in brief: as §1
Pseudomonas aeruginosa [20] = experiment: Antibacterial activity against Pseudomonas aeruginosa ARC3756 after 24 hrs by broth microdilution method; format: functional; settings: ARC3756, 24 h; method in brief: as §3
Pseudomonas aeruginosa [21] = experiment: Antibacterial activity against Pseudomonas aeruginosa ARC4060 after 24 hrs by broth microdilution method; format: functional; settings: ARC4060, 24 h; method in brief: as §1
Pseudomonas aeruginosa [22] = experiment: Antibacterial activity against Pseudomonas aeruginosa ARC4068 after 24 hrs by broth microdilution method; format: functional; settings: ARC4068, 24 h; method in brief: as §3
Acinetobacter baumannii [23] = experiment: Antibacterial activity against Acinetobacter baumannii ARC2674 after 24 hrs by broth microdilution method; format: functional; settings: ARC2674, 24 h; method in brief: as §1
Acinetobacter baumannii [24] = experiment: Antibacterial activity against Acinetobacter baumannii ARC2675 after 24 hrs by broth microdilution method; format: functional; settings: ARC2675, 24 h; method in brief: as §3
Acinetobacter baumannii [25] = experiment: Antibacterial activity against Acinetobacter baumannii ARC2728 after 24 hrs by broth microdilution method; format: functional; settings: ARC2728, 24 h; method in brief: as §1
Acinetobacter baumannii [26] = experiment: Antibacterial activity against Acinetobacter baumannii ARC2782 after 24 hrs by broth microdilution method; format: functional; settings: ARC2782, 24 h; method in brief: as §1
Acinetobacter baumannii [27] = experiment: Antibacterial activity against Acinetobacter baumannii ARC3484 after 24 hrs by broth microdilution method; format: functional; settings: ARC3484, 24 h; method in brief: as §3
Acinetobacter baumannii [28] = experiment: Antibacterial activity against Acinetobacter baumannii ARC3485 after 24 hrs by broth microdilution method; format: functional; settings: ARC3485, 24 h; method in brief: as §1
Acinetobacter baumannii [29] = experiment: Antibacterial activity against Acinetobacter baumannii ARC3486 after 24 hrs by broth microdilution method; format: functional; settings: ARC3486, 24 h; method in brief: as §1
Acinetobacter baumannii [30] = experiment: Antibacterial activity against Acinetobacter baumannii ARC3492 after 24 hrs by broth microdilution method; format: functional; settings: ARC3492, 24 h; method in brief: as §3
Acinetobacter baumannii [31] = experiment: Antibacterial activity against Acinetobacter baumannii ARC3515 after 24 hrs by broth microdilution method; format: functional; settings: ARC3515, 24 h; method in brief: as §1
Acinetobacter baumannii [32] = experiment: Antibacterial activity against Acinetobacter baumannii ARC3657 after 24 hrs by broth microdilution method; format: functional; settings: ARC3657, 24 h; method in brief: as §1
Acinetobacter baumannii [33] = experiment: Antibacterial activity against Acinetobacter baumannii ARC3659 after 24 hrs by broth microdilution method; format: functional; settings: ARC3659, 24 h; method in brief: as §1
Acinetobacter baumannii [34] = experiment: Antibacterial activity against Acinetobacter baumannii ARC3882 after 24 hrs by broth microdilution method; format: functional; settings: ARC3882, 24 h; method in brief: as §1

## CCNC(=O)Nc1cc(-c2nc(C3CC3)cs2)c(-c2cc(-c3n[nH]c(=O)o3)cnc2N2C3CCC2CN(C)C3)cn1
DNA gyrase subunit B
  IC50: 2 nM
Pseudomonas aeruginosa [1]
  MIC: 1.14 µg/mL (≈ 1.99 µM)
Pseudomonas aeruginosa [2]
  MIC: 0.23 µg/mL (≈ 0.401 µM)
Escherichia coli [3]
  MIC: 0.57 µg/mL (≈ 0.994 µM)
Escherichia coli [4]
  MIC: 0.11 µg/mL (≈ 0.192 µM)
Klebsiella pneumoniae
  MIC: 16 µg/mL (≈ 27.9 µM)
Haemophilus influenzae
  MIC: < 0.06 µg/mL
Enterobacter cloacae
  MIC: 16 µg/mL (≈ 27.9 µM)
Staphylococcus aureus [5]
  MIC: < 0.06 µg/mL
Staphylococcus aureus [6]
  MIC: < 0.06 µg/mL
Staphylococcus aureus [7]
  MIC: < 0.06 µg/mL
Staphylococcus aureus [8]
  MIC: < 0.06 µg/mL
Streptococcus pyogenes
  MIC: < 0.06 µg/mL
Streptococcus pneumoniae
  MIC: < 0.06 µg/mL
Enterococcus faecalis
  MIC: < 0.06 µg/mL
Candida albicans
  MIC: > 64 µg/mL
Pseudomonas aeruginosa [9]
  MIC: 1 µg/mL (≈ 1.74 µM)
Pseudomonas aeruginosa [10]
  MIC: 4 µg/mL (≈ 6.97 µM)
Pseudomonas aeruginosa [11]
  MIC: 4 µg/mL (≈ 6.97 µM)
Pseudomonas aeruginosa [12]
  MIC: 2 µg/mL (≈ 3.49 µM)
Pseudomonas aeruginosa [13]
  MIC: 4 µg/mL (≈ 6.97 µM)
Pseudomonas aeruginosa [14]
  MIC: 1 µg/mL (≈ 1.74 µM)
Pseudomonas aeruginosa [15]
  MIC: 4 µg/mL (≈ 6.97 µM)
Pseudomonas aeruginosa [16]
  MIC: 4 µg/mL (≈ 6.97 µM)
Pseudomonas aeruginosa [17]
  MIC: 4 µg/mL (≈ 6.97 µM)
Pseudomonas aeruginosa [18]
  MIC: 4 µg/mL (≈ 6.97 µM)
Pseudomonas aeruginosa [19]
  MIC: 4 µg/mL (≈ 6.97 µM)
Pseudomonas aeruginosa [20]
  MIC: 4 µg/mL (≈ 6.97 µM)
Pseudomonas aeruginosa [21]
  MIC: 4 µg/mL (≈ 6.97 µM)
Pseudomonas aeruginosa [22]
  MIC: 4 µg/mL (≈ 6.97 µM)
Acinetobacter baumannii [23]
  MIC: 4 µg/mL (≈ 6.97 µM)
Acinetobacter baumannii [24]
  MIC: 2 µg/mL (≈ 3.49 µM)
Acinetobacter baumannii [25]
  MIC: 1 µg/mL (≈ 1.74 µM)
Acinetobacter baumannii [26]
  MIC: 1 µg/mL (≈ 1.74 µM)
Acinetobacter baumannii [27]
  MIC: 2 µg/mL (≈ 3.49 µM)
Acinetobacter baumannii [28]
  MIC: 2 µg/mL (≈ 3.49 µM)
Acinetobacter baumannii [29]
  MIC: 2 µg/mL (≈ 3.49 µM)
Acinetobacter baumannii [30]
  MIC: 1 µg/mL (≈ 1.74 µM)
Acinetobacter baumannii [31]
  MIC: 2 µg/mL (≈ 3.49 µM)
Acinetobacter baumannii [32]
  MIC: 2 µg/mL (≈ 3.49 µM)
Acinetobacter baumannii [33]
  MIC: 1 µg/mL (≈ 1.74 µM)
Acinetobacter baumannii [34]
  MIC: 1 µg/mL (≈ 1.74 µM)
